{"data": "Published values collected from several papers", "target": "MAP kinase-activated protein kinase 3 (MAPKAPK3, Homo sapiens, UniProt Q16644)", "note": "Lines come from different studies, so protocols differ."}
{"SMILES": "Cc1cc(NC(=O)c2cccc3cc(-c4cccc5[nH]nc(N)c45)ccc23)ccc1F", "test": "enzyme activity, inhibitor", "conditions": "0.1 µM", "measurement": "activity vs control", "value": "96%"}
{"SMILES": "CCCCNc1ncc2c(-c3ccc(F)cc3)nn(C[C@H]3CC[C@H](N)CC3)c2n1", "test": "target engagement in cells, inhibitor, chemoproteomics", "conditions": "20 mM", "measurement": "inhibition", "value": "6.1%"}
{"SMILES": "O=C(Nc1cnn(-c2csc(C(=O)NC3COC3)c2)c1)Nc1ccccc1Cl", "test": "enzyme activity, inhibitor", "conditions": "5 µM", "measurement": "remaining activity", "value": "83.5%"}
{"SMILES": "CC(C)(O)[C@H]1CC[C@H](Nc2ccc3ncc(-c4cccc(C(F)(F)F)c4)n3n2)CC1", "test": "enzyme activity, inhibitor", "conditions": "1 µM", "measurement": "remaining activity", "value": "103%"}
{"SMILES": "CCN(CC)c1ccc(C2=NNC(=O)CC2C)cc1[N+](=O)[O-] (stereo not drawn)", "test": "enzyme activity, inhibitor", "conditions": "10 µM", "measurement": "remaining activity", "value": "100%"}
{"SMILES": "CNC(=O)c1cc(Oc2ccc(NC(=O)Nc3ccc(Cl)c(C(F)(F)F)c3)cc2)ccn1", "test": "enzyme activity, inhibitor", "conditions": "0.3 µM", "measurement": "inhibition", "value": "-3%"}
{"SMILES": "O=C1Nc2ccc(Cl)cc2C1=Cc1cc(Cl)c(O)c(Cl)c1", "test": "cell-free assay", "conditions": "0.5 µM", "measurement": "remaining signal", "value": "88.4%"}
{"SMILES": "CC(C)(C)c1nc(-c2cccc(NS(=O)(=O)c3c(F)cccc3F)c2F)c(-c2ccnc(N)n2)s1", "test": "enzyme activity, inhibitor, radiometric", "conditions": "1 µM", "measurement": "remaining activity", "value": "92%"}
{"SMILES": "Cc1ccc(Nc2nccc(N(C)c3ccc4c(C)n(C)nc4c3)n2)cc1S(N)(=O)=O", "test": "enzyme activity, inhibitor", "conditions": "0.3 µM", "measurement": "inhibition", "value": "-8%"}
{"SMILES": "CN1CC(Oc2cnc(C#N)cc2-c2ccn3nc(NC(=O)C4CC4)cc3c2)C1", "test": "enzyme activity, inhibitor", "conditions": "1 µM", "measurement": "inhibition", "value": "-1%"}
{"SMILES": "CCN(CC)CCNC(=O)c1c(C)[nH]c(/C=C2\\C(=O)Nc3ccc(F)cc32)c1C", "test": "enzyme activity, inhibitor", "conditions": "10 µM", "measurement": "inhibition", "value": "6%"}
{"SMILES": "Cc1cnc(NC2CCOCC2)nc1-n1cnc(C(=O)NC(CN)c2cc(F)cc(Cl)c2)c1 (stereo not drawn)", "test": "enzyme activity, inhibitor, radiometric", "conditions": "1 µM", "measurement": "remaining activity", "value": "110%"}
{"SMILES": "N#CCCc1ccc2c(c1)-c1[nH]c3ccc([N+](=O)[O-])cc3c1CC(=O)N2", "test": "cell-free assay", "conditions": "0.5 µM", "measurement": "remaining signal", "value": "96.8%"}
{"SMILES": "Cn1c(=O)n(-c2ccc(C(C)(C)C#N)cc2)c2c3cc(-c4cnc5ccccc5c4)ccc3ncc21", "test": "enzyme activity, inhibitor", "conditions": "10 µM", "measurement": "remaining activity", "value": "110%"}
{"SMILES": "COc1cccc2c(NCc3ccccc3)nc(-n3c(N)nc4ccccc43)nc12", "test": "target engagement in cells, inhibitor, chemoproteomics", "conditions": "20 mM", "measurement": "inhibition", "value": "-7.4%"}
{"SMILES": "FC(F)(F)Oc1cccc(-c2cnc3ccc(-c4ccncc4)nn23)c1", "test": "enzyme activity, inhibitor, radiometric", "conditions": "5 µM", "measurement": "activity vs control", "value": "97%"}
{"SMILES": "COc1cc2ncnc(Nc3ccc(Oc4ccccc4)cc3C)c2cc1OC", "test": "enzyme activity, inhibitor", "conditions": "1 µM", "measurement": "inhibition", "value": "0%"}
{"SMILES": "COc1cc(Nc2cnc(C#N)c(O[C@H](C)CN(C)C)n2)ncc1-c1cnn(C)c1", "test": "enzyme activity, inhibitor, radiometric", "conditions": "1 µM", "measurement": "remaining activity", "value": "96%"}
